Results: ChEMBL document CHEMBL4715736, “Identification of anticancer agents based on the thieno[2,3-b]pyridine and 1H-pyrazole molecular scaffolds” (2016)

How the values were obtained:
Assay type in all cases: functional
MOLT-4 = test: Growth inhibition of human MOLT-4 cells assessed as cell growth at 0.01 uM incubated for 48 hrs by sulforhodamine B assay relative to control; conditions: read-out: Activity
COLO 205 = test: Growth inhibition of human COLO 205 cells assessed as cell growth at 0.01 uM incubated for 48 hrs by sulforhodamine B assay relative to control; conditions: read-out: Activity
Summary of the method: (§1)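 NCI Developmental Therapeutics Program NCI60 panel. Compounds that were active in the 10 µM one-dose screen went on to dose–response testing. Growth at each concentration is expressed relative to untreated control (100%). GI50 (concentration giving 50% of maximal inhibition of proliferation) and TGI (concentration giving total growth inhibition) were derived from the curves.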

HCT-116 [1] = test: Growth inhibition of human HCT-116 cells assessed as cell growth at 0.01 uM incubated for 48 hrs by sulforhodamine B assay relative to control; conditions: read-out: Activity
NCI/ADR-RES [2] = test: Growth inhibition of human NCI/ADR-RES cells assessed as cell growth at 0.01 uM incubated for 48 hrs by sulforhodamine B assay relative to control; conditions: read-out: Activity
MCF7 = test: Growth inhibition of human MCF7 cells assessed as cell growth at 0.01 uM incubated for 48 hrs by sulforhodamine B assay relative to control; conditions: read-out: Activity
RPMI-8226 [3] = test: Growth inhibition of human RPMI-8226 cells assessed as cell growth at 0.1 uM incubated for 48 hrs by sulforhodamine B assay relative to control; conditions: read-out: Activity
A549 [4] = test: Growth inhibition of human A549/ATCC cells assessed as cell growth at 0.1 uM incubated for 48 hrs by sulforhodamine B assay relative to control; conditions: read-out: Activity; summary of the method: as §1
HCT-116 [5] = test: Growth inhibition of human HCT-116 cells assessed as cell growth at 0.1 uM incubated for 48 hrs by sulforhodamine B assay relative to control; conditions: read-out: Activity
HCT-15 [6] = test: Growth inhibition of human HCT-15 cells assessed as cell growth at 0.1 uM incubated for 48 hrs by sulforhodamine B assay relative to control; conditions: read-out: Activity
SF-295 [7] = test: Growth inhibition of human SF-295 cells assessed as cell growth at 0.1 uM incubated for 48 hrs by sulforhodamine B assay relative to control; conditions: read-out: Activity
U-251 [8] = test: Growth inhibition of human U-251 cells assessed as cell growth at 0.1 uM incubated for 48 hrs by sulforhodamine B assay relative to control; conditions: read-out: Activity
OVCAR-3 = test: Growth inhibition of human OVCAR-3 cells assessed as cell growth at 0.1 uM incubated for 48 hrs by sulforhodamine B assay relative to control; conditions: read-out: Activity
NCI/ADR-RES [9] = test: Growth inhibition of human NCI/ADR-RES cells assessed as cell growth at 0.1 uM incubated for 48 hrs by sulforhodamine B assay relative to control; conditions: read-out: Activity
K562 = test: Growth inhibition of human K562 cells assessed as cell growth at 1 uM incubated for 48 hrs by sulforhodamine B assay relative to control; conditions: read-out: Activity
SF-295 [10] = test: Growth inhibition of human SF-295 cells assessed as cell growth at 1 uM incubated for 48 hrs by sulforhodamine B assay relative to control; conditions: read-out: Activity
SK-MEL-5 [11] = test: Growth inhibition of human SK-MEL-5 cells assessed as cell growth at 1 uM incubated for 48 hrs by sulforhodamine B assay relative to control; conditions: read-out: Activity
OVCAR-4 = test: Growth inhibition of human OVCAR-4 cells assessed as cell growth at 1 uM incubated for 48 hrs by sulforhodamine B assay relative to control; conditions: read-out: Activity
RXF 393 = test: Growth inhibition of human RXF 393 cells assessed as cell growth at 1 uM incubated for 48 hrs by sulforhodamine B assay relative to control; conditions: read-out: Activity
RPMI-8226 [12] = test: Growth inhibition of human RPMI-8226 cells assessed as cell growth at 100 uM incubated for 48 hrs by sulforhodamine B assay relative to control; conditions: read-out: Activity
SR [13] = test: Growth inhibition of human SR cells assessed as cell growth at 100 uM incubated for 48 hrs by sulforhodamine B assay relative to control; conditions: read-out: Activity
A549 [14] = test: Growth inhibition of human A549/ATCC cells assessed as cell growth at 100 uM incubated for 48 hrs by sulforhodamine B assay relative to control; conditions: read-out: Activity; summary of the method: as §1
NCI-H460 = test: Growth inhibition of human NCI-H460 cells assessed as cell growth at 100 uM incubated for 48 hrs by sulforhodamine B assay relative to control; conditions: read-out: Activity
M14 [15] = test: Growth inhibition of human M14 cells assessed as cell growth at 100 uM incubated for 48 hrs by sulforhodamine B assay relative to control; conditions: read-out: Activity
SK-MEL-5 [16] = test: Growth inhibition of human SK-MEL-5 cells assessed as cell growth at 100 uM incubated for 48 hrs by sulforhodamine B assay relative to control; conditions: read-out: Activity
SN12C = test: Growth inhibition of human SN12C cells assessed as cell growth at 100 uM incubated for 48 hrs by sulforhodamine B assay relative to control; conditions: read-out: Activity
SR [17] = test: Growth inhibition of human SR cells incubated for 48 hrs by sulforhodamine B assay
Summary of the method: (§2)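 NCI DTP 60-line human tumour panel. Dose-response curves were run only for ligands active in the initial 10 µM screen. GI50 (concentration giving 50% of maximal inhibition of proliferation) and TGI (concentration giving total growth inhibition) were derived from these curves.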

HCT-15 [18] = test: Growth inhibition of human HCT-15 cells incubated for 48 hrs by sulforhodamine B assay
Summary of the method: (§3)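 NCI60 panel at the NCI Developmental Therapeutics Program. Only compounds active in the 10 µM screen went to dose-response testing. GI50, the concentration giving 50% of maximal inhibition of proliferation, and TGI, the concentration giving total growth inhibition, were derived from the dose-response curves.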

SNB-19 = test: Growth inhibition of human SNB-19 cells incubated for 48 hrs by sulforhodamine B assay; summary of the method: as §2
U-251 [19] = test: Growth inhibition of human U-251 cells incubated for 48 hrs by sulforhodamine B assay; summary of the method: as §2
M14 [20] = test: Growth inhibition of human M14 cells incubated for 48 hrs by sulforhodamine B assay; summary of the method: as §3
CAKI-1 = test: Growth inhibition of human CAKI-1 cells incubated for 48 hrs by sulforhodamine B assay; summary of the method: as §1
PC-3 = test: Growth inhibition of human PC-3 cells incubated for 48 hrs by sulforhodamine B assay; summary of the method: as §2
[21] = read-out: LC50 (the source's name)

In the case of `CCc1cccc(C)c1NC(=O)c1sc2nc3c(cc2c1N)C(=O)CCC3`, the growth at 0.01 µM (MOLT-4) is reported as 98%, the growth at 0.01 µM (COLO 205) is reported as 96% and the growth at 0.01 µM (HCT-116 [1]) is reported as 92%. The growth at 0.01 µM (NCI/ADR-RES [2]) was 100%, the growth at 0.01 µM (MCF7) was 83% and the growth at 0.1 µM (RPMI-8226 [3]) was 102%. It also gave a growth at 0.1 µM (A549 [4]) of 93%, a growth at 0.1 µM (HCT-116 [5]) of 96% and a growth at 0.1 µM (HCT-15 [6]) of 92%. It also gave a growth at 0.1 µM (SF-295 [7]) of 85%, a growth at 0.1 µM (U-251 [8]) of 90% and a growth at 0.1 µM (OVCAR-3) of 104%. The growth at 0.1 µM (NCI/ADR-RES [9]) was 99%, the growth at 1 µM (K562) was 16% and the growth at 1 µM (SF-295 [10]) was 5%. For the same compound, the growth at 1 µM (SK-MEL-5 [11]) was 6%, the growth at 1 µM (OVCAR-4) was 39% and the growth at 1 µM (RXF 393) was -12%. It also gave a growth at 100 µM (RPMI-8226 [12]) of -39%, a growth at 100 µM (SR [13]) of -18% and a growth at 100 µM (A549 [14]) of 6%. For the same compound, the growth at 100 µM (NCI-H460) was -33%, the growth at 100 µM (M14 [15]) was -17% and the growth at 100 µM (SK-MEL-5 [16]) was -78%. For the same compound, the growth at 100 µM (SN12C) was -4%, the GI50 (SR [17]) was 0.403 µM and the LC50 (SR [17]) was greater than 100 µM. For the same compound, the TGI (SR [17]) was no less than 100 µM, the GI50 (HCT-15 [18]) was 0.471 µM and the LC50 (HCT-15 [18]) was greater than 100 µM. It also gave a TGI (HCT-15 [18]) greater than 100 µM, a GI50 (SNB-19) of 0.87 µM and an LC50 (SNB-19) greater than 100 µM. For the same compound, the TGI (SNB-19) was greater than 100 µM, the GI50 (U-251 [19]) was 0.57 µM and the LC50 (concentration killing 50% of cells) (U-251 [19]) was greater than 100 µM. It also gave a TGI (U-251 [19]) greater than 100 µM, a GI50 (M14 [20]) of 0.367 µM and an LC50 (concentration killing 50% of cells) (M14 [20]) greater than 100 µM. It also gave a TGI (M14 [20]) of 19.5 µM, a GI50 (CAKI-1) of 0.511 µM and a TGI (CAKI-1) greater than 100 µM. The CC50 (CAKI-1; [21]) was greater than 100 µM, the GI50 (PC-3) was 0.454 µM and the TGI (PC-3) was greater than 100 µM. For the same compound, the CC50 (PC-3; [21]) was greater than 100 µM.
